Data as given in ChEMBL document CHEMBL3232844, “Synthesis and structure activity relationships of schweinfurthin indoles” (2014).

Key:
Assay type in all cases: functional
LOX IMVI = experiment: Cytotoxicity against human LOXIMVI cells; conditions: read-out: pTGI (converted)
In short: (§1)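 Tested in a 60-cell-line human tumor panel screen; the read-out is growth inhibition, reported as GI50 for each cell line.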

NCI-H460 = experiment: Cytotoxicity against human NCI-H460 cells; in short: as §1
NCI-H23 = experiment: Cytotoxicity against human NCI-H23 cells; in short: as §1
SK-MEL-2 = experiment: Cytotoxicity against human SK-MEL-2 cells; in short: as §1
HT-29 = experiment: Cytotoxicity against human HT-29 cells; in short: as §1
[1] = Cytotoxicity against human UO31 cells
In short: (§2)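 Cell line run as part of the 60-cell-line screening panel; growth inhibition was reported as a GI50 for each line.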

ACHN = experiment: Cytotoxicity against human ACHN cells; in short: as §1
KM12 = experiment: Cytotoxicity against human KM12 cells; in short: as §1
BT-549 = experiment: Cytotoxicity against human BT549 cells; in short: as §1
DU-145 = experiment: Cytotoxicity against human DU145 cells; in short: as §1
SF-295 = experiment: Cytotoxicity against human SF295 cells; in short: as §1
[2] = Cytotoxicity against human OVCAR5 cells; in short: as §1
HCT-116 = experiment: Cytotoxicity against human HCT116 cells; in short: as §1
U-251 = experiment: Cytotoxicity against human U251 cells; in short: as §2
SNB-75 = experiment: Cytotoxicity against human SNB75 cells; in short: as §2
[3] = Cytotoxicity against human OVCAR3 cells; in short: as §1
T47D = experiment: Cytotoxicity against human T47D cells; in short: as §2
IGROV-1 = experiment: Cytotoxicity against human IGROV1 cells; in short: as §1
HCC 2998 = experiment: Cytotoxicity against human HCC2998 cells; in short: as §1
SK-OV-3 = experiment: Cytotoxicity against human SKOV3 cells; in short: as §1
A549 = experiment: Cytotoxicity against human A549 cells; in short: as §1
A498 = experiment: Cytotoxicity against human A498 cells; in short: as §1
[4] = read-out: pLC50 (the source's name) (converted)

SMILES: COc1cc(/C=C/c2cc(OC)c3c(CC=C(C)C)c[nH]c3c2)cc2c1O[C@]1(C)CC[C@@H](O)C(C)(C)[C@H]1C2
- TGI (LOX IMVI): 1290 nM
- GI50 (NCI-H460): 372 nM
- CC50 (NCI-H460; [4]): 17000 nM
- TGI (NCI-H460; read-out: pTGI (converted)): 2190 nM
- GI50 (NCI-H23): 646 nM
- CC50 (NCI-H23; [4]): 26900 nM
- TGI (NCI-H23; read-out: pTGI (converted)): 3550 nM
- GI50 (SK-MEL-2): 331 nM
- CC50 (SK-MEL-2; [4]): 11000 nM
- TGI (SK-MEL-2; read-out: pTGI (converted)): 1580 nM
- GI50 (HT-29): 107 nM
- CC50 (HT-29; [4]): 2820 nM
- TGI (HT-29; read-out: pTGI (converted)): 708 nM
- GI50 ([1]; UO-31): 437 nM
- LC50 ([1]; UO-31): 56200 nM
- TGI ([1]; UO-31, read-out: pTGI (converted)): 6920 nM
- GI50 (ACHN): 1260 nM
- LC50 (concentration killing 50% of cells) (ACHN): 49000 nM
- TGI (ACHN; read-out: pTGI (converted)): 15100 nM
- GI50 (KM12): 355 nM
- CC50 (KM12; [4]): 7940 nM
- TGI (KM12; read-out: pTGI (converted)): 1700 nM
- GI50 (BT-549): 355 nM
- CC50 (BT-549; [4]): 67600 nM
- TGI (BT-549; read-out: pTGI (converted)): 15500 nM
- GI50 (DU-145): 2040 nM
- LC50 (50% lethal concentration) (DU-145): 46800 nM
- TGI (DU-145; read-out: pTGI (converted)): 15100 nM
- GI50 (SF-295; read-out: GI50): 48 nM
- GI50 (SF-295; read-out: pGI50 (converted)): 47.9 nM
- CC50 (SF-295; [4]): 871 nM
- TGI (SF-295; read-out: pTGI (converted)): 219 nM
- GI50 ([2]; OVCAR-5): 1550 nM
- CC50 ([2]; OVCAR-5, read-out: pLC50 (the source's name) (converted)): 51300 nM
- TGI ([2]; OVCAR-5, read-out: pTGI (converted)): 7240 nM
- GI50 (HCT-116): 417 nM
- CC50 (HCT-116; [4]): 57500 nM
- TGI (HCT-116; read-out: pTGI (converted)): 12600 nM
- GI50 (U-251): 75.9 nM
- CC50 (U-251; [4]): 12900 nM
- TGI (U-251; read-out: pTGI (converted)): 2290 nM
- GI50 (SNB-75): 89.1 nM
- CC50 (SNB-75; [4]): 75900 nM
- TGI (SNB-75; read-out: pTGI (converted)): 2690 nM
- GI50 ([3]; OVCAR-3): 2820 nM
- CC50 ([3]; OVCAR-3, read-out: pLC50 (the source's name) (converted)): 38000 nM
- TGI ([3]; OVCAR-3, read-out: pTGI (converted)): 12000 nM
- GI50 (T47D): 1740 nM
- CC50 (T47D; [4]): > 100000 nM
- TGI (T47D; read-out: pTGI (converted)): 17000 nM
- GI50 (IGROV-1): 1660 nM
- CC50 (IGROV-1; [4]): > 100000 nM
- TGI (IGROV-1; read-out: pTGI (converted)): 41700 nM
- GI50 (HCC 2998): 2510 nM
- CC50 (HCC 2998; [4]): 53700 nM
- TGI (HCC 2998; read-out: pTGI (converted)): 15800 nM
- GI50 (SK-OV-3): 776 nM
- LC50 (SK-OV-3): 67600 nM
- TGI (SK-OV-3; read-out: pTGI (converted)): 7240 nM
- GI50 (A549): 525 nM
- CC50 (A549; [4]): 50100 nM
- TGI (A549; read-out: pTGI (converted)): 12900 nM
- GI50 (A498): 138 nM
- CC50 (A498; [4]): 5250 nM
- TGI (A498; read-out: pTGI (converted)): 603 nM
